Assay outcomes: PubChem BioAssay, Broad Institute
An excerpt weighted towards active compounds, which were near 1.6% of everything screened.
S100A4 MyoIIA = blocks human S100A4 binding to myosin IIA peptide | P26447 | S100A4/TAMRA-MyoIIA peptide fluorescence polarization | inhibition, % at 10.7 µM | hit rate 0.14% among 360,000 | AID 652163;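 active = mean inhibition of at least 70% across replicates, with every replicate also reaching that level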
Target sequence (P26447 whole entry, looked up): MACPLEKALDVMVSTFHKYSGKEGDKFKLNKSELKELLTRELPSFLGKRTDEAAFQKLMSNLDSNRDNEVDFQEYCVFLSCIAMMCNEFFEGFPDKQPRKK
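Assay system: human S100A4 monomer with TAMRA-labelled myosin IIA peptide / Buffer or medium: Calcium-containing HEPES buffer, pH 7.2 / Reagent: TAMRA-labelled myosin IIA heavy-chain peptide probe, 5 nM / Compound: one dose per compound / Timing: polarization read 5 min after assay mix addition, stable 5–60 min / Benchmarks: neutral control DMSO, positive control TFP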
RAD54 inh = inhibitors of human RAD54 branch migration; Q92698; hit rate 0.14% among 360,000; RAD54 Holliday junction branch migration, FAM/BHQ fluorescence; inhibition, % at 10.4 µM; AID 602329;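 active = mean normalized replicate activity at least 40 and at least half of replicates scoring 40 or more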;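 note: 0% = median of neutral control wells and 100% = median of positive control wells; inhibitors cause a drop in the FAM fluorescence signal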
dFosB activator = mouse delta FosB homodimer activation. P13346. purified delta FosB, TAMRA-CDK5 oligo fluorescence polarization; percent of positive-control signal above neutral wells. activation, % at 25 µM. hit rate 0.99% among 340,000. AID 493131;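 active = mean activation above about 17%, with every replicate also reaching it, limit read from the data, passing the limit was not always enough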
Target sequence (P13346 whole entry, looked up): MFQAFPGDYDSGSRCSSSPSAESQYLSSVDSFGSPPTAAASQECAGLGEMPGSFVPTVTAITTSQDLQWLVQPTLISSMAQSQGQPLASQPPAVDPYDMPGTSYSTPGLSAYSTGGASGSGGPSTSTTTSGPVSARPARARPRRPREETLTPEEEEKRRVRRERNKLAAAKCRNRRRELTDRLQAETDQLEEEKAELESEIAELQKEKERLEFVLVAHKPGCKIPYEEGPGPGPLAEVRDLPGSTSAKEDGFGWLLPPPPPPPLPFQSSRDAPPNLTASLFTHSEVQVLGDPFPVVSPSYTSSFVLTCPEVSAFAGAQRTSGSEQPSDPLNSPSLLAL
SR-BI DiI-HDL act = enhances SR-BI lipid uptake from DiI-HDL; AID 504775; hit rate 0.096% among 320,000; CHO ldlA[mSR-BI] cells, DiI-HDL uptake fluorescence, 3 h; 100 = double the neutral-control signal; activation, % at 12.5 µM;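 active = mean replicate activation of at least 60% and every replicate at or above 60%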;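 note: 0% = median plate neutral-control signal and 100% = twice that signal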
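System: LDL receptor-deficient CHO ldlA cells overexpressing murine SR-BI | Timing: 3 h uptake period with compound, 37 °C | Medium: HEPES-buffered (25 mM, pH 7.4) F12 plus 0.5% BSA | Dosing: Single-point compound dose | Signal: Bottom-read fluorescence, 550/595 nm | Read-out: Retained DiI signal reflecting DiI-HDL uptake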
SR-BI DiI inh = inhibitors of mouse SR-BI mediated HDL lipid uptake | hit rate 0.96% among 320,000 | AID 488896 | inhibition, % at 12.5 µM | Q61009 | ldlA[mSR-BI] CHO cells, DiI-HDL uptake fluorescence, 3 h;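 active = mean replicate inhibition of at least 70% and a set share of replicates each scoring 70 or more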;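 note: 0% = median of neutral control wells and 100% = median of positive control wells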
PvdQ acylase = blocks Pseudomonas aeruginosa PvdQ acylase activity. purified PvdQ acylase, fluorescence plate reader. inhibition, % at 10 µM. hit rate 0.063% among 340,000; in the data active = inhibition above about 30%, passing the limit was not always enough;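 note: 0% = vehicle neutral wells and 100% = reference inhibitor wells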
* hit, by the source's call; / = not tested or not shown; ! = not active in a repeat.

SMILES | S100A4 MyoIIA | RAD54 inh | dFosB activator | SR-BI DiI-HDL act | SR-BI DiI inh | PvdQ acylase
CNC[C@@H]1Oc2cc(C#Cc3ccccn3)ccc2S(=O)(=O)N([C@@H](C)CO)C[C@H]1C | 3.6 | -0.6 | / | / | / | /
Cn1cccc1C(C#N)c1ncc(C(F)(F)F)cc1Cl (centres undefined) | 2.8 | -0.1 | -2.9 | -26.9 | 26.9 | -0.8
Cc1ccc(/C=C2\SC(=S)N(CCCC(=O)NNC(=O)c3ccccc3O)C2=O)cc1 | -8.1 | -9.6 | 8.5 | / | / | -9.2
O=C1C=C(c2cc(C(F)(F)F)cc(C(F)(F)F)c2)C[C@@H](c2ccc(Cl)cc2)C1 | -2.4 | -9.6 | -5.5 | -74.4 | 74.4* | -14.8
COc1ccc(NC(=O)c2ccc(CNc3c(NC4CCCCC4)c(=O)c3=O)cc2)cc1OC | -4.6 | -8.7 | 3.8 | -78.4 | 78.3*! | -10.8
COc1ccc(Cl)cc1NC(=O)c1c(-c2ccccc2)noc1C | / | 10.3 | 2.7 | -75.6 | 75.7* | -10.7
CN(C)c1ccc(/C=C/c2ccc3ccccc3[n+]2C)cc1 | / | 80.6* | 95.6* | 12.2 | -12.2 | -10.4
CC(=O)N1[C@@H]2c3ccc(-c4ccccc4F)c(=O)n3C[C@H]1[C@H](CO)[C@H]2C(=O)N1CCOCC1 | 2.6 | -1.9 | / | / | / | /
O=C(Nc1ccc(Cl)cc1)Nc1ccc(N2CCCC2)c(S(=O)(=O)Nc2ccccc2Cl)c1 | / | / | -2.2 | -101.7 | 101.8* | -10.4
CC(=O)c1cccc(NC(=S)NCCc2ccc(Cl)cc2)c1 | -0.5 | 7.9 | -13.0 | -76.2 | 76.2* | 6.5
COc1cc(C(=O)Nc2ccc(Cl)c([N+](=O)[O-])c2)cc(OC)c1OC | 7.2 | / | 1.2 | -79.7 | 79.7* | -2.9
CCN(CC)CC(=O)Nc1c(C)cccc1C | -8.5 | -7.6 | 7.1 | 16.2 | -16.2 | -13.9
C=CCc1c(C)nc(-c2ccccc2)nc1Nc1ccccc1O | 8.0 | / | -1.3 | -101.2 | 101.2* | 12.9
Cc1ccc(S(=O)(=O)Nc2ccccc2F)cc1C(=O)OC(C)C(=O)N1CCOCC1 (centres undefined) | 74.9* | / | -3.3 | 20.6 | -20.6 | 9.6
CCOCCn1c(=NC(=O)/C=C/c2ccccc2Cl)sc2cc(NC(C)=O)ccc21 | / | / | -6.9 | -70.7 | 70.7* | 9.0
Cc1ccc2ncccc2c1 | -3.6 | -4.4 | 4.6 | 4.9 | -4.9 | 2.4
COc1ccc(Nc2nc(-c3ccccc3)nc3ccccc23)c(OC)c1 | 3.4 | 13.5 | -3.7 | -76.1 | 76.1* | 15.5
CC[n+]1c(/C=C/N(C)c2ccccc2)n(-c2ccccc2)c2ccc(-c3nc4ccccc4s3)cc21 | / | 36.1 | -40.4 | -77.8 | 77.8* | 10.1
C[C@H](CO)N1C[C@H](C)[C@H](CN(C)S(C)(=O)=O)Oc2cc(C#CC3CC3)ccc2S1(=O)=O | -3.7 | -3.0 | / | / | / | /
COc1ccccc1/C=N/NC(=O)c1csc(C)c1C | -2.7 | -4.0 | -5.4 | -33.8 | 33.8 | -9.3
COCCCN1CC(=O)N2C(c3cccc(C)c3)c3[nH]c4ccccc4c3C[C@H]2C1=O (some centres undefined) | -4.4 | -16.4 | -11.8 | -76.1 | 76.1* | -11.7
COc1cc(C(=O)NC(=S)Nc2ccc(N3CCCC3)cc2)cc(OC)c1OC | / | / | -4.9 | -74.6 | 74.6* | -12.3
COc1ccc(C(=O)Nc2nc(CC(=O)NCCc3cccc(OC)c3)cs2)cc1 | -12.0 | / | -11.8 | -73.3 | 73.3* | -4.2
O=C(N/N=C/c1cccnc1)c1ccccc1Cl | 2.2 | -2.6 | -5.3 | / | / | 1.2
COc1cccc(CNc2ccc3[nH]c(=O)[nH]c3c2)c1OCc1ccc(F)cc1 | -7.5 | -0.9 | -7.7 | 15.7 | -15.7 | 1.1
SMILES | S100A4 MyoIIA | RAD54 inh | dFosB activator | SR-BI DiI-HDL act | SR-BI DiI inh | PvdQ acylase
N#CCC(=O)N/N=C/c1ccc(Cl)cc1 | 1.2 | 6.6 | 3.0 | 8.4 | -8.4 | -10.8
N#CCCn1cc(/C=N/O)c(-c2ccccc2)n1 | -3.5 | 9.0 | 5.4 | 2.5 | -2.5 | 4.4
Cc1noc(C)c1NC(=O)N(C)C[C@@H]1Oc2ncc(C#CC3CCCC3)cc2C(=O)N([C@H](C)CO)C[C@@H]1C | -2.1 | -3.0 | / | / | / | /
CC(C)n1c(-c2ccc(N(C)C)cc2)nc2ccccc21 | / | -20.5 | -5.3 | -87.6 | 87.6* | -24.9
C[C@H]1CN([C@@H](C)CO)S(=O)(=O)c2ccc(-c3ccccc3)cc2O[C@@H]1CN(C)Cc1ccncc1 | 7.0 | 4.3 | / | / | / | /
CCOc1cccc(C(=O)Nc2nc(-c3ccc(S(=O)(=O)N4CCOCC4)cc3)cs2)c1 | / | 10.0 | 8.9 | -78.6 | 78.6* | -7.6
COc1ccc(C)cc1NC(=O)c1cccc(-c2ccc(OC(C)=O)cc2)c1 | -2.9 | 5.2 | -6.8 | -76.9 | 76.9* | -3.1
Cc1ccc(CCNC(=O)c2ccc(NC3=NC4CS(=O)(=O)CC4S3)cc2)cc1 (centres undefined) | -3.9 | 2.1 | 10.3 | 22.8 | -22.8 | -7.8
Cc1cc(C)c(NC(=O)CSc2nc3ncc(Cl)cc3[nH]2)c(C)c1 | 5.1 | 6.0 | 14.8 | 25.4 | -25.4 | -0.5
COc1ccc2c3c([nH]c2c1)[C@@H](CO)N(C(=O)NC(C)C)CC31CCN(C(=O)C2CCCCC2)CC1 | 0.2 | / | / | / | / | /
C[C@H](CO)N1C[C@H](C)[C@@H](CN(C)C(=O)NC2CCCCC2)OCCCC[C@H](C)Oc2ccc(NC(=O)CCCN(C)C)cc2C1=O | 21.0 | 1.6 | / | / | / | /
Cc1cc(=O)[nH]c(N/N=C/c2ccccc2Cl)n1 | -3.0 | -2.5 | -2.0 | -0.1 | 0.1 | 3.0
COc1ccccc1CC(=O)N1CCN(c2ccccc2F)CC1 | -17.1 | -6.0 | -5.5 | 21.3 | -21.3 | -7.7
CC(=O)Nc1ccc(NC(=O)Cn2c(-c3ccc(F)cc3)cnc2SCC(=O)Nc2c(C)cccc2C)cc1 | / | -4.3 | 64.3* | 23.8 | -23.8 | 3.1
CCC(=O)N1C[C@H](O)COC[C@H]2O[C@H](CC(=O)NCc3cc(F)cc(F)c3)CC[C@@H]21 | 88.4* | -6.1 | / | / | / | /
COc1ccc(C(=O)Nc2ccc(NC(=O)c3cccc(OC)c3)cn2)cc1 | 2.1 | 4.8 | -3.7 | -62.5 | 62.5 | -5.8
Cc1cc(CN2CCCCC2C(=O)Nc2ccc(Oc3cccnc3)cc2)oc1C (centres undefined) | -4.1 | -33.2 | -12.3 | / | 78.6* | -22.4
Cc1ccc(N2C3=C(C(=O)CC(C)(C)C3)C(c3cn(C)nc3C)C3=C2CC(C)(C)CC3=O)cc1 | 112.2* | -5.7 | -12.1 | -0.6 | 0.6 | -7.6
O=C(N/N=C/c1ccc(-c2cccc(C(F)(F)F)c2)o1)c1ccccc1Br | / | / | -1.2 | -13.9 | 13.9 | 8.5
